Format in all cases: biochemical
Experiment [1] addresses T1, E340G mutant bovine olfactory CNG channel (Bos taurus, UniProt Q03041, E340G).
T1 sequence (Q03041 1-663 E340G): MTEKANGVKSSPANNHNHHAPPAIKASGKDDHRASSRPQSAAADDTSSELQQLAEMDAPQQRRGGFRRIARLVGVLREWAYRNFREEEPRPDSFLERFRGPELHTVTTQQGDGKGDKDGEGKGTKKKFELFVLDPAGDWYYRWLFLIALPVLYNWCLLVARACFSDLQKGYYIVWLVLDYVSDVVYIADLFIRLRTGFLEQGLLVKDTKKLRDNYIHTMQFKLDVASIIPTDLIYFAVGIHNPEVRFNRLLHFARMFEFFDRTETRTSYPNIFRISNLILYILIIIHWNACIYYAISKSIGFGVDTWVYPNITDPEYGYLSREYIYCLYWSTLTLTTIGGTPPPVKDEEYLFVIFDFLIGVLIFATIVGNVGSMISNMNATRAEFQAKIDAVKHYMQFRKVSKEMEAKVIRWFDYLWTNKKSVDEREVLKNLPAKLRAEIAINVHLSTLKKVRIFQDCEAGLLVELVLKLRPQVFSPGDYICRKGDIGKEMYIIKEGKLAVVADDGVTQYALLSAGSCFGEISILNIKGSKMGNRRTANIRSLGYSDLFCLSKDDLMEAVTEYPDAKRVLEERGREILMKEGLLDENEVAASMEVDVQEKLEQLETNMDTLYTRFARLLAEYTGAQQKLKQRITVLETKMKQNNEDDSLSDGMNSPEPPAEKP
Kind of experiment: Divalent cation permeation, outside-out patches in bi-ionic conditions. The settings on record: for reversal potential, V rev: internal Na. Summed up:
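Outside-out oocyte patches; the pipette held 1 mM cGMP and 110 mM NaCl. External 110 mM NaCl was replaced by 73.3 mM CaCl2 or MgCl2. From a 0 mV holding potential, 150-ms steps were given from −80 to +80 mV in 20-mV increments. I_Ca/I_Na was taken at −80 mV, and reversal potential under bi-ionic conditions (internal Na+, external divalent); mean ± SD.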

The target of experiment [2] is T2, E340D mutant bovine olfactory CNG channel (Bos taurus, UniProt Q03041, E340D).
T2 sequence (Q03041 1-663 E340D): T1 sequence (Q03041 1-663 E340G) with G340D
Kind of experiment: Blockage of macroscopic current by external Ca2+ or Mg2+, outside-out patches. The conditions noted are these: for Ki: mean ± SD. Summed up:
(§1)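 Xenopus oocytes injected with wild-type or mutant channel mRNA; outside-out patches with 100 μM cGMP in the pipette. Bath: 110 mM NaCl, 2 mM EDTA, 10 mM HEPES, pH 7.4, plus Ca2+ (NTA-buffered) or Mg2+ (EDTA-buffered); unbuffered above 0.1 mM. Five 1-s ramps (−80 to +80 mV) averaged, leak subtracted. Current normalised to divalent-free current at the same voltage, Hill-fitted per patch; Ki and n given as mean ± SD.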

Experiment [3] concerns the target T3, E340N^‡ mutant bovine olfactory CNG channel (Bos taurus, UniProt Q03041, E340Q).
T3 sequence (Q03041 1-663 E340Q): T1 sequence (Q03041 1-663 E340G) with G340Q
Described as above. Summed up:
as §1

Experiment [4] has as its target T1, E340G mutant bovine olfactory CNG channel. The description is as above. The conditions noted are these: for Ki: mean ± SD. The essentials:
as §1

The mark [5] stands for this setting: external Mg2+, −80 mV, one experiment.

Changes are numbered by the printed parent chain.

For orientation: Ki means the dissociation constant of the complex between target and ligand, obtained from inhibition or displacement. A higher Ki goes with a looser hold on the target.

With `[Ca+2]` [Ca^2+], in experiment [1] (external Ca2+), the “reversal potential, V rev” value is 24 ± 5 mV. Besides, in experiment [1] (−80 mV, external 73.3 mM CaCl2 vs 110 mM NaCl), the “I Ca/I Na” value amounted to 0.16 ± 0.03. Besides, the “n, Hill coefficient of blockage” value in experiment [2] (external Ca2+, +80 mV) was 1.3 ± 0.5; in experiment [2] (external Ca2+, −80 mV), 1.2 ± 0.5; in experiment [3] (external Ca2+, +80 mV), 0.5 ± 0.2; in experiment [3] (external Ca2+, −80 mV), 0.4 ± 0.2; in experiment [4] (external Ca2+, +80 mV), 0.6 ± 0.2; in experiment [4] (external Ca2+, −80 mV), 0.4 ± 0.1. Also, the Ki in experiment [2] (external Ca2+, +80 mV) turned out to be 0.018 ± 0.01 mM; in experiment [2] (external Ca2+, −80 mV), 0.047 ± 0.007 mM; in experiment [3] (external Ca2+, +80 mV, mean ± SD), 19 ± 12 mM; in experiment [3] (external Ca2+, −80 mV, mean ± SD) it was 2.1 ± 0.6 mM; in experiment [4] (external Ca2+, +80 mV), 26 ± 9.8 mM; in experiment [4] (external Ca2+, −80 mV), 6.3 ± 2.5 mM.
As for `[Mg+2]` [Mg^2+], the “reversal potential, V rev” value in experiment [1] (external Mg2+) worked out at 45 ± 15 mV. The “n, Hill coefficient of blockage” value stood at 0.9 ± 0.2 in experiment [2] (external Mg2+, +80 mV); 0.7 ± 0.2 in experiment [2] (external Mg2+, −80 mV); 0.3 in experiment [3] (external Mg2+, +80 mV, one experiment); 0.5 in experiment [3] (setting [5]); 0.8 ± 0.2 in experiment [4] (external Mg2+, +80 mV); 0.7 ± 0.1 in experiment [4] (external Mg2+, −80 mV). Moreover, the Ki in experiment [2] (external Mg2+, +80 mV) is 0.155 ± 0.056 mM; in experiment [2] (external Mg2+, −80 mV), 0.053 ± 0.017 mM; in experiment [3] (setting [5]), 3.4 mM; in experiment [4] (external Mg2+, +80 mV) it was 9.5 ± 3.9 mM; in experiment [4] (external Mg2+, −80 mV), 1.1 ± 0.3 mM.

Values taken from publication PMC2233693 (The Journal of General Physiology, 2000).
